# “And” between values parts separate entries of the source, which are not always exact repeats. Identical values can stand only once.
# What was measured:
# U2OS = test: Multiplex assay against U2OS; assay type: toxicity, cell-based; details: human, number of replicates 2
# Outline: (§1)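 Live cells were stained at seeding with Hoechst33342, BioTracker Green Microtubule Cytoskeleton Dye, MitoTracker Red and Annexin V Alexa Fluor 680. Following compound addition, they were imaged on a CQ1 microscope at 37°C and 5% CO2 and gated by CellPathfinder machine learning into Hoechst high-intensity objects or normal cells, with normal cells split into healthy, pyknosed or fragmented nuclei and pyknosed cells into mitotic or apoptotic. Tubulin, mitochondrial-mass and membrane-permeability phenotypes are per cents of healthy-nucleus cells.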
# Fibroblast = test: Multiplex assay against human fibroblast; assay type: toxicity, cell-based; details: number of replicates 2; outline: as §1
# [1] = 24 h, 1 µM, compound concentration 1 uM
# [2] = 24 h, 10 µM, compound concentration 10 uM
# [3] = 48 h, 1 µM, compound concentration 1 uM
# [4] = 48 h, 10 µM, compound concentration 10 uM
# [5] = 12 h, 1 µM, compound concentration 1 uM
# [6] = 12 h, 10 µM, compound concentration 10 uM
smiles,measurement,setting,value
CC(C)c1cc(-c2ccc(F)c3ccccc23)nc(N)n1,Population Pyknosed Nuclei (%),U2OS; [1],9% and 10%
same,Population Tubulin-Different-Phenotype (%),U2OS; [1],89% and 41%
same,Population Apoptotic (%),U2OS; [2],100% and 65%
same,Population Healthy Nuclei (%),U2OS; [2],58% and 86%
same,Population Hoechst High Intensity Objects (%),U2OS; [2],0%
same,Population Membrane Permeable-Phenotype (%),U2OS; [2],11% and 3%
same,Population Mitochondria Different-Phenotype (%),U2OS; [2],11% and 1%
same,Population Normal (%),U2OS; [2],100%
same,Population Pyknosed Nuclei (%),U2OS; [2],6% and 8%
same,Population Tubulin-Different-Phenotype (%),U2OS; [2],55% and 72%
same,Population Fragmented Nuclei (%),U2OS; [3],13% and 3%
same,Population Healthy Nuclei (%),U2OS; [3],83% and 90%
same,Population Hoechst High Intensity Objects (%),U2OS; [3],0%
same,Population Membrane Permeable-Phenotype (%),U2OS; [3],1% and 2%
same,Population Mitochondria Different-Phenotype (%),U2OS; [3],1% and 0%
same,Population Mitotic Cells (%),U2OS; [3],100% and 60%
same,Population Normal (%),U2OS; [3],100%
same,Population Pyknosed Nuclei (%),U2OS; [3],2% and 6%
same,Population Tubulin-Different-Phenotype (%),U2OS; [3],57% and 93%
same,Population Apoptotic (%),U2OS; [4],83% and 59%
same,Population Healthy Nuclei (%),U2OS; [4],62% and 90%
same,Population Hoechst High Intensity Objects (%),U2OS; [4],0%
same,Population Mitotic Cells (%),U2OS; [4],16% and 40%
same,Population Normal (%),U2OS; [4],100%
same,Population Tubulin-Different-Phenotype (%),U2OS; [4],60% and 84%
same,Population Apoptotic (%),Fibroblast; [5],33%
same,Population Fragmented Nuclei (%),Fibroblast; [5],14% and 15%
same,Population Healthy Nuclei (%),Fibroblast; [5],70% and 65%
same,Population Hoechst High Intensity Objects (%),Fibroblast; [5],1% and 0%
same,Population Membrane Permeable-Phenotype (%),Fibroblast; [5],5% and 8%
same,Population Mitochondria Different-Phenotype (%),Fibroblast; [5],0% and 3%
same,Population Mitotic Cells (%),Fibroblast; [5],66%
same,Population Normal (%),Fibroblast; [5],98% and 100%
same,Population Pyknosed Nuclei (%),Fibroblast; [5],15% and 18%
same,Population Tubulin-Different-Phenotype (%),Fibroblast; [5],16% and 14%
same,Total Cell Count,Fibroblast; [5],161 and 144
same,Population Apoptotic (%),Fibroblast; [6],38%
same,Population Fragmented Nuclei (%),Fibroblast; [6],11% and 16%
same,Population Healthy Nuclei (%),Fibroblast; [6],75% and 71%
same,Population Hoechst High Intensity Objects (%),Fibroblast; [6],0%
same,Population Membrane Permeable-Phenotype (%),Fibroblast; [6],7%
same,Population Mitochondria Different-Phenotype (%),Fibroblast; [6],0% and 2%
same,Population Mitotic Cells (%),Fibroblast; [6],61%
same,Population Normal (%),Fibroblast; [6],100%
same,Population Pyknosed Nuclei (%),Fibroblast; [6],12%
same,Population Tubulin-Different-Phenotype (%),Fibroblast; [6],12%
same,Total Cell Count,Fibroblast; [6],140 and 174
same,Population Apoptotic (%),Fibroblast; [1],47% and 40%
same,Population Fragmented Nuclei (%),Fibroblast; [1],14% and 15%
same,Population Healthy Nuclei (%),Fibroblast; [1],71% and 67%
same,Population Hoechst High Intensity Objects (%),Fibroblast; [1],0%
same,Population Membrane Permeable-Phenotype (%),Fibroblast; [1],4% and 8%
same,Population Mitochondria Different-Phenotype (%),Fibroblast; [1],0% and 1%
same,Population Mitotic Cells (%),Fibroblast; [1],52% and 60%
same,Population Normal (%),Fibroblast; [1],100%
same,Population Pyknosed Nuclei (%),Fibroblast; [1],13% and 17%
same,Population Tubulin-Different-Phenotype (%),Fibroblast; [1],17% and 12%
same,Total Cell Count,Fibroblast; [1],157 and 140
same,Population Apoptotic (%),Fibroblast; [2],75% and 46%
same,Population Fragmented Nuclei (%),Fibroblast; [2],9% and 14%
same,Population Healthy Nuclei (%),Fibroblast; [2],84% and 76%
same,Population Hoechst High Intensity Objects (%),Fibroblast; [2],0%
same,Population Membrane Permeable-Phenotype (%),Fibroblast; [2],5% and 1%
same,Population Mitochondria Different-Phenotype (%),Fibroblast; [2],0% and 3%
same,Population Mitotic Cells (%),Fibroblast; [2],25% and 53%
same,Population Normal (%),Fibroblast; [2],99% and 100%
same,Population Pyknosed Nuclei (%),Fibroblast; [2],5% and 8%
same,Population Tubulin-Different-Phenotype (%),Fibroblast; [2],11% and 8%
same,Total Cell Count,Fibroblast; [2],135 and 171
same,Population Apoptotic (%),Fibroblast; [3],65% and 57%
same,Population Fragmented Nuclei (%),Fibroblast; [3],16% and 13%
same,Population Healthy Nuclei (%),Fibroblast; [3],69% and 71%
same,Population Hoechst High Intensity Objects (%),Fibroblast; [3],0%
same,Population Membrane Permeable-Phenotype (%),Fibroblast; [3],4% and 7%
same,Population Mitochondria Different-Phenotype (%),Fibroblast; [3],0%
same,Population Mitotic Cells (%),Fibroblast; [3],34% and 42%
same,Population Normal (%),Fibroblast; [3],100% and 99%
same,Population Pyknosed Nuclei (%),Fibroblast; [3],13% and 14%
same,Population Tubulin-Different-Phenotype (%),Fibroblast; [3],14% and 7%
same,Total Cell Count,Fibroblast; [3],173 and 142
same,Population Apoptotic (%),Fibroblast; [4],100% and 54%
same,Population Fragmented Nuclei (%),Fibroblast; [4],13% and 14%
same,Population Healthy Nuclei (%),Fibroblast; [4],82% and 79%
same,Population Hoechst High Intensity Objects (%),Fibroblast; [4],0%
same,Population Membrane Permeable-Phenotype (%),Fibroblast; [4],3% and 1%
same,Population Mitochondria Different-Phenotype (%),Fibroblast; [4],0%
same,Population Normal (%),Fibroblast; [4],100%
same,Population Pyknosed Nuclei (%),Fibroblast; [4],3% and 6%
same,Population Tubulin-Different-Phenotype (%),Fibroblast; [4],7% and 5%
same,Total Cell Count,Fibroblast; [4],152 and 175

# From ChEMBL document CHEMBL5303300, “EUbOPEN Chemogenomics Library - Multiplex” (2023)
